Assay results gathered from unrelated publications.
Compare with care: the assays were run in different laboratories.
Target: Cyclin-dependent kinase-like 2 (CDKL2, Homo sapiens, UniProt Q92772)
Sequence (Q92772 1-493, as in one of the studies): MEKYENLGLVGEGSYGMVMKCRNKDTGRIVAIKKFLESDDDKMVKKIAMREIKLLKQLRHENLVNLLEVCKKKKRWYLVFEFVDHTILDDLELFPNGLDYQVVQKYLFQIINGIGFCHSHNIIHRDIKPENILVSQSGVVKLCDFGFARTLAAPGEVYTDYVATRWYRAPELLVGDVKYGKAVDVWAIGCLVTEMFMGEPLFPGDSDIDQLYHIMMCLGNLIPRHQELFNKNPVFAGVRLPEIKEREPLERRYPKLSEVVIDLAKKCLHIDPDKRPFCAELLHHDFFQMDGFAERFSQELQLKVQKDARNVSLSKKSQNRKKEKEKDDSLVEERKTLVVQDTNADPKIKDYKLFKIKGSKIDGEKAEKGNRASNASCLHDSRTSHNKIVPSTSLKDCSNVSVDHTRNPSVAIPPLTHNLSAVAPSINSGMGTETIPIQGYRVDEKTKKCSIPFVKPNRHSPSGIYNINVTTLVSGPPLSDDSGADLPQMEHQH

For FC(F)(F)Oc1cccc(-c2cnc3ccc(-c4ccncc4)nn23)c1, the remaining binding was 67% (cell-free assay; competition with immobilised ligand; 5 µM).
O=C(c1ccc(Nc2nccc(-c3cc4ccccc4s3)n2)cc1)N1CCC(N2CCCC2)CC1 has a remaining binding of 8.8% (binding; competition with immobilised ligand; 1 µM).
With CN(C)C(=O)Cn1cc(-c2nc(C3(c4ccc(-c5cnc(N)nc5)cc4)CC3)no2)cn1 the remaining binding was 100% (cell-free assay; competition with immobilised ligand; 1 µM).
With O=C(c1ccc(Nc2ncc(Cl)c(-c3cc4ccccc4s3)n2)cc1)N1CCC(N2CCCC2)CC1 the remaining binding was 2.4% (binding; competition with immobilised ligand; 1 µM).
C[C@H]1CCN(c2nccc(-c3cnn4ncccc34)n2)C1 has a remaining binding of 100% (binding; 1 µM).
With CS(=O)(=O)N1CCCC(NC(=O)[C@H](CCC2CCCCC2)NC(=O)c2ccc(CNc3ncnc4c3nnn4-c3ccccc3)cc2)C1 (stereo partly shown) the remaining binding was 100% (cell-free assay; competition with immobilised ligand; 0.1 µM).
With CC1CCCN1c1nccc(-c2cnn3ncccc23)n1 (stereo not shown) the remaining binding was 100% (binding; 1 µM).
The remaining binding of O=C(Nc1c[nH]nc1C(=O)NC1CCNCC1)c1cc(F)cc(F)c1 is reported as 89% (binding; competition with immobilised ligand; 1 µM).
With Cn1cc(Cl)c2c(Oc3c(F)cc(Nc4cc(Cl)nc(N)n4)cc3F)ccnc21 the remaining binding was 100% (cell-free assay; competition with immobilised ligand; 0.1 µM).
For N[C@H]1CCN(c2nccc(-c3cnn4ncccc34)n2)C1, the remaining binding was 99% (binding; 1 µM).
For O=C(NCCCN1CCOCC1)c1ccc(Nc2nccc(-c3cc4ccccc4s3)n2)cc1, the remaining binding was 7.3% (binding; competition with immobilised ligand; 1 µM).
For CN(C)c1nccc(-c2cnc3ncccn23)n1, the remaining binding was 100% (binding; 1 µM).
The remaining binding of CCN1CCN(Cc2ccc(C(=O)Nc3ccc(C)c(Oc4ccc5c(c4)CC(=O)N5)c3)cc2C(F)(F)F)CC1 is reported as 75% (binding; competition with immobilised ligand; 1 µM).
The remaining binding of COc1ccnn2ncc(-c3ccnc(N(C)C)n3)c12 is reported as 91% (binding; 1 µM).
For O=C1CCc2cc(Nc3cc(OC4CCOCC4)c([N+](=O)[O-])cc3Cl)ccc2N1, the remaining binding was 92% (cell-free assay; competition with immobilised ligand; 1 µM).
With CN(C)c1nccc(-c2cnn3ncccc23)n1 the remaining binding was 100% (binding; 1 µM).
With CS(=O)(=O)N1CCCC(NC(=O)[C@H](CCC2CCCCC2)NC(=O)c2ccc(CNC(=O)c3cnc4ccccn34)cc2)C1 (stereo partly shown) the remaining binding was 85% (cell-free assay; competition with immobilised ligand; 0.1 µM).
COc1cnc(Nc2cccc(S(N)(=O)=O)c2)nc1N1CCN(c2ccccc2)CC1 gave a remaining binding of 100% (binding; competition with immobilised ligand; 1 µM).
For N#Cc1ccc(Nc2ccc3[nH]c(=O)[nH]c3c2)c(Cl)c1, the remaining binding was 100% (binding; competition with immobilised ligand; 1 µM).
COc1ncc2cc3ccccc3nc2c1C#N gave a remaining binding of 90% (binding; competition with immobilised ligand; 5 µM).
With O=C(Nc1cccnn1)N1CC(C/C=C/c2cncc(Oc3ccc(C(F)(F)F)cn3)n2)C1 the remaining binding was 100% (cell-free assay; competition with immobilised ligand; 1 µM).
The remaining binding of c1cncc(-c2cccc(Nc3nccc(NC4CCCCC4)n3)c2)c1 is reported as 64% (binding; competition with immobilised ligand; 10 µM).
